Results as given in the EternaBench riboswitch data.

Test system: MS2 coat protein
Experiment: apparent Kd, MS2 coat protein; higher = weaker binding; RNA-MaP array; FMN 200 µM where present
How it was run: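 Stalled E. coli RNA polymerase transcribed the designs on Illumina sequencing-chip clusters. SNAP-549-labelled MS2 coat protein was titrated from 0.7 or 1.5 nM, doubling to 3 µM, without and then with constant ligand, in 100 mM Tris-HCl pH 7.5, 80 mM KCl, 4 mM MgCl2, BSA, DTT, yeast tRNA and Tween-20. Per-cluster binding curves were fitted to green signal normalised to red-channel RNA signal and control-cluster median Fmax. The apparent Kd is the median of the filtered fits.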

[1] = designed as: OFF switch for flavin mononucleotide, no ligand
[2] = ligand present: flavin mononucleotide, designed as: OFF switch for flavin mononucleotide
[3] = designed as: ON switch for flavin mononucleotide, no ligand
[4] = ligand present: flavin mononucleotide, designed as: ON switch for flavin mononucleotide

Sequence | apparent Kd [1] | apparent Kd [2] | apparent Kd [3] | apparent Kd [4]
UUAUUGUGAGGAUAUCAGGUGUGCUAGCGUACUGGUACAUCUGAGAAGGCACAUGAGGAUCACCCAUGUUCCUU | 0.0143 µM | 0.0373 µM |  | 
UUAUUUAUGUAAGGAUAUCGAUGAUAUACGCAUCCGACAUGAGGAUCACCCAUGUUUUAUUUUGUCGAGAAGGUACAUUGUCGG |  |  | 0.0578 µM | 0.0571 µM
UUAUUUUGUCAAGGAUAUGUAGUAUUGAUCUGAAAACAUGAGGAUCACCCAUGUAUAUGGUGGGAACAGAAGGUGAAUGUUGAA | 0.658 µM | 0.845 µM |  | 
UUAUUUUUACAGAAGGUUUAAUAAUAUAUAUGAGAAGGAUAUGUAACAUGAGGAUCACCCAUGUUUCACCUAUAUGAGGAUCAU | 0.00726 µM | 0.00611 µM |  | 
UUAUUUUUACAGAAGGUUUAAUAAUAUGUAUGAGAAGGAUAUGUAACAUGAGGAUCACCCAUGUUUCGUCUAUAUGAGGAUCAU | 0.00677 µM | 0.00722 µM |  | 
UUCAGCGAUCAAGGAUAUCUAUAAACAUGCGGACAUGAGGAUCACCCAUGUUGAUCACCCAUGUGGGAGAAGGUGAACAUGAGG |  |  | 0.174 µM | 0.0729 µM
UUCAGCUCGUCAGGAUAUACGUCACUGCUUCGGCAGUGUGGUAAGAUCACAUGAGGAUCACCCAUGUAGAAGGGACGAGCUGAC | 0.0135 µM | 0.252 µM |  | 
UUCAGCUCGUGAGGAUAUACAUGUGCUGGAAACAGCACUAAUUAAAUCACAUGAGGAUCACCCAUGUAGAAGGCACGAGCUGAG | 0.0162 µM | 0.0258 µM |  | 
UUCAGCUCGUGAGGAUAUACAUGUGCUGGAUACAGCACUAUUAUGUUCACAUGAGGAUCACCCAUGUAGAAGGCACGAGCUGAG | 0.0166 µM | 0.0214 µM |  | 
UUCAGGGAUCAAGGAUAUCUAUAAUCAUGCGGACAUGAGGAUCACCCAUGUUGAUUACCCAUGAGGGAGAAGGUGAACAUGAGG |  |  | 0.0401 µM | 0.0167 µM
UUCAUGUGAGGAUAUAAAAGGAAGGUGGUAUCUAUCAACAAUUAGAAGGCACAUGAGGAUCACCCAUGUCUGAA | 0.067 µM | 0.0609 µM |  | 
UUCAUGUGAGGAUAUAAAAUGAAUAUAAAUUAUUAUCUUGAUUAGAAGGCACAUGAGGAUCACCCAUGUCUGAA | 0.0331 µM | 0.0479 µM |  | 
UUCAUGUGAGGAUAUGCGGCGGCAGGUGGGCCUGUCGCUGAGCAGAAGGCACAUGAGGAUCACCCAUGUGCUCC | 0.0343 µM | 0.0597 µM |  | 
UUCCAACAUGAGGAUCACCCAUGUCGGAAGCAUUAAGGAUAUGGGCGGCCGGUGGCUGAACCAGAAGGUAAGCCAG |  |  | 0.0153 µM | 0.0181 µM
UUCCCAGCGGGAGGAUAUGGUGCCUUAUUGGUGCUAGAAGGUCCAACAUGAGGAUCACCCAUGUGGGAGUGGUCUAAUGACCUC |  |  | 0.212 µM | 0.144 µM
UUCCGGCGUGUAGGAUAUGGAUCCGAUUAGGAUCCAGAAGGACAUGAGGAUCACCCAUGUACAUGUAAACAGUCAUCACCGGAU | 0.00809 µM | 0.0402 µM |  | 
UUCCUCGUUGUGAGGAUAUCGUCCUCUUUUUGUUACGAGAAGGCACAUGAGGAUCACCCAUGUUUCUUGAUGUU | 0.0167 µM | 0.0423 µM |  | 
UUCGGGAACUCUAUGGGCCGCUACAUGAGGAUCACCCAUGUGCAGGAUAUAGGUGUCACUACCGCCUAGAAGGGCACAGAAAGA | 0.0414 µM | 0.0586 µM |  | 
UUGAAUUGAAACAUGAGGAUCACCCAUGUGUCAUAAUUGACAUAGGAUAUGUUUAUACUUUUAAAACAGAAGGAUGACGAUACU |  |  | 0.0141 µM | 0.00968 µM
UUGAAUUGAAACAUGAGGAUCACCCAUGUGUCAUAGUUGACAUAGGAUAUGCUUAUACUUUUAAAGCAGAAGGAUGACGAUACU |  |  | 0.0198 µM | 0.00746 µM
UUGAGGUAAGGAUAUAUUAGGAGCGAAGUUACUUGUUUUUUAUAGAAGGUACAUGAGGAUCACCCAUGUGAAUA | 0.0277 µM | 0.0234 µM |  | 
UUGAUAAGGAGAGGAUAUGGACAUGAGGAUCACCCAUGUACAUGGGAAUAUAUACUGAAUUUUUACUAGAAGGCUUACAUAUUU | 0.0147 µM | 0.013 µM |  | 
UUGAUUAGAAGUUAACAUGAGGAUCACCCAUGUAUUGGAUCAGAGGAUAUGCAUGUUUGAUAGUAGCAGAAGGCUGAUGGUGGA |  |  | 0.0535 µM | 0.0616 µM
UUGAUUAUACAAGGAUAUCAAUUGUAUACAAGUCUUACAUGAGGAUCACCCAUGUUAAAUUUUUUUGAGAAGGUGUAUUGUCAG |  |  | 0.0402 µM | 0.024 µM
UUGAUUAUACAAGGAUAUCAAUUGUAUACAAGUCUUACAUGAGGAUCACCCAUGUUAAAUUUUUUUGAGAAGGUGUGUUGUCAG |  |  | 0.0339 µM | 0.0285 µM
UUGGACGUCGUAGAAUAUGUAGGAUAUUCCUACAUGAGGAUCACCCAUGUUGACAUGGAAGAAGGACAGAAGGACGAUGUCCAU |  |  | 0.188 µM | 0.00702 µM
UUGGACGUCGUAGGAUAUGAAGGAUAUUCCUACAUGAGGAUCACCCAUGUUGACAUGGAAGAAGGACAGAAGGACGAUGUCCAU |  |  | 0.0114 µM | 0.00516 µM
UUGGACGUCGUAGGAUAUGUAGGAUAUUCCUACAUGAGGAUCACCCAUGUUGACAUAGAAGAAGGACAGAAGGACGAUGUCCAU |  |  | 0.0883 µM | 0.00486 µM

Sequence | apparent Kd [1] | apparent Kd [2] | apparent Kd [3] | apparent Kd [4]
UUGGACGUCGUAGGAUAUGUAGGAUAUUCCUACAUGAGGAUCACCCAUGUUGACAUGGAAGAAGGACGGAAGGACGAUGUCCAU |  |  | 0.899 µM | 0.0189 µM
UUGGACGUCGUAGGAUAUGUAGGAUAUUCCUACAUGAGGAUCACCCAUGUUGACAUGGAUGAAGGACAGAAGGACGAUGUCCAU |  |  | 0.276 µM | 0.357 µM
UUGGACGUCGUAGGAUAUGUAGGAUAUUCCUACAUGAGGAUCACCCAUGUUGACAUGUAAGAAGGACAGAAGGACGAUGUCCAU |  |  | 0.208 µM | 0.0122 µM
UUGGACGUCGUAGGAUAUGUAGGAUAUUCCUACAUGAGGAUCACCCAUGUUGAGAUGGAAGAAGGACAGAAGGACGAUGUCCAU |  |  | 0.0253 µM | 0.00405 µM
UUGGACGUCGUAGGAUAUGUAGGAUCUUCCUACAUGAGGAUCACCCAUGUUGACAUGGAAGAAGGACAGAAGGACGAUGUCCAU |  |  | 0.00688 µM | 0.00477 µM
UUGGACGUCGUAGGAUAUGUAUGAUAUUCCUACAUGAGGAUCACCCAUGUUGACAUGGAAGAAGGACAGAAGGACGAUGUCCAU |  |  | 0.0058 µM | 0.00456 µM
UUGGCACAUGAGGAUCACCCAUGUUAGGAUAUUGUGGUAGAAACAGCUGGGAAACGCACGAGAAGGGACACACG | 0.0371 µM | 0.0555 µM |  | 
UUGGCAUCGUAGAAGGGUGACAUGAGGAUCACCCAUGUGAUGAUAUUUCUCGAGAUAUGUUGUCCAUAGGAUAUACGAGCGAAC |  |  | 0.0809 µM | 0.0185 µM
UUGGCGACGUAGAAGGGUGACAUGAGGAUCACCCAUGUGCCGAUAUUUCUCGAAAUAUGUCGGCCACAGGAUAUACGUGCCAUC |  |  | 0.0382 µM | 0.0918 µM
UUGGCGCGAUCCUGGGUCUCACAUGAGGAUCACCCAUGUAGAGAGGAUAUGCAUAGGGCCCAAUGGCAGAAGGCUCUACAUGAG | 0.0914 µM | 0.0572 µM |  | 
UUGGUAUUCGUAGGAUAUCCGUCGCCACCGUGUGGAGAAGGACGAACAUGAGGAUCACCCAUGUAUCAUGGUGUGGGCGUUGUC | 0.0925 µM | 0.0901 µM |  | 
UUGGUGUACGUAGGAUAUGUAGGAUAUUCCUACAUGAGGAUCACCCAUGUAUGCAUGGAAGAAGGACAGAAGGACGUGCACCAU |  |  | 0.203 µM | 0.014 µM
UUGUAACGAUUAGGAUAUUAUUAAUAGAACUUUAUGAUAUACAUGAGGAUCACCCAUGUUACUUUUAAGAAGGAAUCGUAUUAU | 0.0244 µM | 0.0183 µM |  | 
UUGUACAUAGGAUAUAGUUGUUUGUACAUGAGGAUCACCCAUGUUAUGUAUCUUUUGCUUCUAGAAGGAUGUUCUU | 0.0387 µM | 0.0277 µM |  | 
UUGUGGGAGCAGGAUAUCUUAGUUUGGUUGUGUGGAGAAGGGCUGACAUGAGGAUCACCCAUGUGGUCCUAGAU | 0.0241 µM | 0.0295 µM |  | 
UUGUUAUAUGUAGGAUAUGCAUAUUAUUAUUAUGCAGAAGGACAUGAGGAUCACCCAUGUAUAUUGUUGUUAUAUAUUAUAUAU | 0.024 µM | 0.0284 µM |  | 
UUGUUAUAUGUAGGAUAUGCGUAUUAUUAUUAGGCAGAAGGACAUGAGGAUCACCCAUGUAUGUUGUUGUUAUAUAUUAUAUAU | 0.0284 µM | 0.0296 µM |  | 
UUGUUAUAUGUAGGAUAUGCGUAUUAUUGUUAUGCAGAAGGACAUGAGGAUCACCCAUGUAUAUUAUUGUUAUAUAUUAUAUAU | 0.0257 µM | 0.0665 µM |  | 
UUGUUCUGAGGAUAUACAUGAGGAUCACCCAUGUGUUUCAGCUAGGAGACUAGCGAAAGUAGAAGGCUGUUCUC | 0.0167 µM | 0.018 µM |  | 
UUGUUCUGAGGAUAUACAUGAGGAUCACCCAUGUGUUUCUGCUUGGUGUCUUGCGAAUGUAGAAGGCUGUUCUC | 0.0375 µM | 0.0402 µM |  | 
UUGUUGUGUGUAGGAUAUGCAUAUUAUUAUUAUGCAGAAGGACAUGAGGAUCACCCAUGUAUAUUAUUAUUAUAUAUUAUAUAU | 0.0311 µM | 0.0366 µM |  | 
UUGUUUGUAGUGAGGAUAUCGUUGAGGAAGAGGAUCGAGAAGGCACAUGAGGAUCACCCAUGUUAGAUGUGGUU | 0.17 µM | 0.198 µM |  | 
UUUAAGUCAGGAUAUCGUUAAUUUAAUUAAUUAUUUUAAUUCGAGAAGGGACAUGAGGAUCACCCAUGUAAUUU | 0.0368 µM | 0.0602 µM |  | 
UUUAAUAUUAUAGGAUAUGGAUACGAUACGUAUCCAGAAGGGUGAUUAAACUAUAAUCUAUACAUGAGGAUCACCCAUGUUUAU |  |  | 0.212 µM | 0.0447 µM
UUUACAUGAGGAUCACCCAUGUAUAGAACGGUUAAUUAAAGUGAGGAUAUACAUAAUUUUAAAUUGUAGAAGGCACUGGGUACA |  |  | 0.0144 µM | 0.0199 µM
UUUACAUGAGGAUCACCCAUGUAUAGAACGGUUCAUUAAAGUGAGGAUAUACAUAAUUUUAAAUUGUAGAAGGCACUGGGUACA |  |  | 0.0177 µM | 0.0192 µM
UUUACAUGAGGAUCACCCAUGUCUGUCACCCAUGUGUGCAAUCAGGAUAUGAUCUCAAGAAUGAAUUAGAAGGGAUAACAUGAG |  |  | 0.182 µM | 0.194 µM
